The source of these data is PubChem BioAssay.

Active and inactive are the calls of the source.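 Rule for the calls, unless noted: active = viability at or below 10% of carrier control in both of two separate runs; inconclusive = viability at or below 10% in only one of the two runs; inactive = the rest.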

Test [1] is described as follows: reducers of endogenous Her2 protein level, primary screen, SKBR3 breast tumor cells, AlphaScreen, ATP viability (AID 461;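 active = Her2 level under about 52% in both replicate screens, with viability over 70% of control, limit read from the data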;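 for Her2 level: lower value means less Her2 protein in the cells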;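 for viability: percent of carrier control wells set as 100% viability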). As to conditions: 18-24 h, measured here: SKBR3 viability, ATP luminescence, at 10 µM. A general note: Bead proximity is the source of the signal in Alpha formats.
Test [2] has as its target Receptor tyrosine-protein kinase erbB-2 (Homo sapiens) (UniProt P04626). Described as above. As to conditions: 18-24 h, at 10 µM, stronger effect = lower value.
The nature of test [3]: SK-BR-3 cell growth inhibitors, pilot screen, 24 h, human (AID 572).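 Note: compound exposure lasted between 18 and 24 h rather than exactly 24 h; 100% = carrier-treated control wells.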 The note with it: SK-BR-3 viability, CellTiter-Glo luminescence, at 10 µM, stronger effect = lower value.
Test [4] is described as follows: HUVEC growth inhibition – cell-based, human, primary screen (AID 575;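 active = viability at or below 30% in both replicate assays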;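 note: 100% = median of untreated cell wells with 0.1% DMSO on each plate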). The note with it: HUVEC proliferation, CellTiter-Glo luminescence, 72 h; at 10 µM; stronger effect = lower value. The method in brief: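 Material: primary human umbilical vein endothelial cells / Schedule: 72 h exposure, 37 °C, 5% CO2, 30 min RT equilibration / Signal: ATP-based CellTiter-Glo luminescent read / Read-out basis: percent of median DMSO-control luminescence / Control set: 32 DMSO-only cell-control wells (high), 32 MePR drug-control wells (low) per plate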
(In ATP-based viability assays light output follows the ATP content of the culture.)

Test [5] is described as follows: growth inhibitors of H69AR lung tumor, primary screen, human, duplicate replicates (AID 580;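 active = viability at or under a set limit in both replicates, limit being median viability minus 3 SD, cut at about 48% in these data, passing the limit was not always enough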;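 note: 100% = mean luminescence of untreated wells and 0% = no signal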). As to conditions: H69AR lung tumor cells viability, ATP luminescence, 72 h; at 10 µM; stronger effect = lower value.
Test [6] can be described thus: reversal of MRP1-mediated doxorubicin resistance, pilot screen, H69AR cells, doxorubicin co-treatment (AID 601;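 active = viability loss from added drug above about 55%, and viability with drug at most 40%, in both replicates, limit read from the data, passing the limit was not always enough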). As to conditions: CellTiter-Glo, 72 h, at 10 µM; for differential viability (reversal): stronger effect = higher value.
Test [7] is described as follows: 384-well plate pilot, post-Golgi transport modulator project, inhibition of yeast transport mutant growth (AID 636; in the data active = inhibition above about 31%). As to conditions: absorbance 615 nm, about 18 h, stronger effect = higher value.
Test [8] is described as follows: growth suppression of yeast trafficking mutant, preliminary HTS, modulators of trafficking downstream of Golgi apparatus project, 1536-format plate, OD 615 nm (AID 637; in the data active = inhibition above about 30%). As to conditions: yeast transport mutant growth, absorbance 615 nm, 18 h; stronger effect = higher value.
[9] abbreviates: H69AR cells + 2 uM doxorubicin, measured here: viability with 2 uM doxorubicin, stronger effect = lower value.
Where [10] appears, read: H69AR cells, compound alone cytotoxicity.

Chain of Receptor tyrosine-protein kinase erbB-2 (Homo sapiens) (P04626 whole entry, looked up): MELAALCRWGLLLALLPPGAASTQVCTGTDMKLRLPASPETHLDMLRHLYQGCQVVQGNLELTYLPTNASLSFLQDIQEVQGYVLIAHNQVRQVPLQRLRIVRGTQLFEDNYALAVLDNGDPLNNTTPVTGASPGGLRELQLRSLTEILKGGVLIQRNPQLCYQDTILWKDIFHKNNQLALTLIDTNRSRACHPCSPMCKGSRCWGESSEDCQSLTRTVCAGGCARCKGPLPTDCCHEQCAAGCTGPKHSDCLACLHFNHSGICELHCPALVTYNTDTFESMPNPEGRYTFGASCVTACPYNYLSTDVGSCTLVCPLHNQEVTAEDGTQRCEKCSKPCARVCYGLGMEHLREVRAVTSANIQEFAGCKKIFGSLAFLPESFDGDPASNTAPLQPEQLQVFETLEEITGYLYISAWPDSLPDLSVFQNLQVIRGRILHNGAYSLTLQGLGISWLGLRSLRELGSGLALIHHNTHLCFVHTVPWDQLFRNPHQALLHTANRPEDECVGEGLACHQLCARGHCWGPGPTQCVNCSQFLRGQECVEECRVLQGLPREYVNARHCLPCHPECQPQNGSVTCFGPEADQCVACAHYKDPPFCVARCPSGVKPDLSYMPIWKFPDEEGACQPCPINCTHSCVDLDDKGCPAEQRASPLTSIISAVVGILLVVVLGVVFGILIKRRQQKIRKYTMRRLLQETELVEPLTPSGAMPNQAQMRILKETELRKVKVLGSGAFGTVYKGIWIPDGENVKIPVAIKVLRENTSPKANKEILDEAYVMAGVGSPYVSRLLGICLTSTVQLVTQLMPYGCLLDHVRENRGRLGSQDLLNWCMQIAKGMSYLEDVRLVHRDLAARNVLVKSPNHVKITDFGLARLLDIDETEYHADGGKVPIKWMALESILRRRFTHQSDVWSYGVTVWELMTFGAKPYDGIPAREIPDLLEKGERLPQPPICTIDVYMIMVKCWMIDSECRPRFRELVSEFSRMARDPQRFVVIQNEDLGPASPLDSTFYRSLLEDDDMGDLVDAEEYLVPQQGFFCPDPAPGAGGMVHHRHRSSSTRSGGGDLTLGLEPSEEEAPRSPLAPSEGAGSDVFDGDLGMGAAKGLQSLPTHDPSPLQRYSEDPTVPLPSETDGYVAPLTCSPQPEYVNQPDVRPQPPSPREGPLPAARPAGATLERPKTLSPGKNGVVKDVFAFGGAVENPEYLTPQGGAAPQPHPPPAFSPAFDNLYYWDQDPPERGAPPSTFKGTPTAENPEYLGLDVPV

The viability is a read-out of living cells in per cent, often relative to untreated cells. What is called inhibition is the drop in the measured response relative to a control, in per cent. For `CC(C(=O)Nc1ccccc1-c1ccccc1)N1CCN(C(=O)c2ccco2)CC1` (stereo not given), the viability in test [1] is 91.5%; in test [3], 91.5% (inactive); in test [4], 96.2% (inactive); in test [5], 74.1% (inactive); in test [6] (setting [9]), 65.8%; in test [6] (setting [10]) it was 74.1%. In test [2], the Her2 level is 95% (inactive). Besides, the differential viability (reversal) in test [6] (H69AR cells + 2 uM doxorubicin) was 8.3% (inactive). The inhibition was -6.18% (inactive) in test [7] and 0.32% (inactive) in test [8].

For the compound `COC(=O)c1ccc2ncccc2c1`, the viability in test [1] is 110%; in test [3] it was 110% (inactive); in test [4], 111% (inactive); in test [5] it was 107% (inactive); in test [6] (setting [9]) it was 98.8%; in test [6] (setting [10]) it was 107%. The Her2 level in test [2] was 131% (inactive). In addition, the differential viability (reversal) in test [6] (H69AR cells + 2 uM doxorubicin) was 7.81% (inactive). Further, the inhibition was -1.32% (inactive) in test [7] and 7.7% (inactive) in test [8].

As to `Cc1ccc2nsnc2c1S(=O)(=O)N(Cc1cc2cccc(C)c2[nH]c1=O)CC1CCCO1` (stereo not given), the viability was 81.5% in test [1]; 81.5% (inactive) in test [3]; 82.3% (inactive) in test [4]; 21.4% (active) in test [5]; 21.4% in test [6] (setting [9]); 21.4% in test [6] (setting [10]). In addition, the Her2 level in test [2] is 89% (inactive). For the same compound, the differential viability (reversal) in test [6] (H69AR cells + 2 uM doxorubicin) was 0% (inactive). In addition, the inhibition in test [7] was -5.6% (inactive); in test [8] it was -0.66% (inactive).

`O=C(NCc1cccnc1)C1CCCN(S(=O)(=O)c2ccc(Cl)cc2)C1` (stereo not given): the viability in test [1] was 102%; in test [3], 102% (inactive); in test [4] it was 77.1% (inactive); in test [5], 86.9% (inactive); in test [6] (setting [9]) it was 84.9%; in test [6] (setting [10]), 86.9%. Besides, the Her2 level in test [2] is 96% (inactive). The differential viability (reversal) in test [6] (H69AR cells + 2 uM doxorubicin) is 1.95% (inactive). Further, the results for the inhibition in test [7] and in test [8] were -2.57% (inactive) and -1.75% (inactive), respectively.

For the compound `Cc1ccc(-c2nnn(CC(=O)N(Cc3ccco3)C(C(=O)NC(C)(C)C)c3cccs3)n2)o1` (stereo not given), the viability in test [1] is 119%; in test [3], 119% (inactive); in test [4], 89.1% (inactive); in test [5], 95.9% (inactive); in test [6] (setting [9]), 89.8%; in test [6] (setting [10]) it was 95.9%. Also, the Her2 level in test [2] was 81% (inactive). Besides, the differential viability (reversal) in test [6] (H69AR cells + 2 uM doxorubicin) was 6.13% (inactive). For the same compound, the inhibition was 0.4% (inactive) in test [7] and -4.1% (inactive) in test [8].

`CC(C)N1C(=O)C2C(C(=O)NC3CCCCC3)C3C=CC2(O3)C1C(=O)NC1CCCC1` (stereo not given): the viability in test [1] was 94.5%; in test [3] it was 94.5% (inactive); in test [4], 107% (inactive); in test [5], 109% (inactive); in test [6] (setting [9]) it was 93.5%; in test [6] (setting [10]), 109%. The Her2 level in test [2] was 87% (inactive). For the same compound, the differential viability (reversal) in test [6] (H69AR cells + 2 uM doxorubicin) was 15.9% (inactive). Moreover, the inhibition was -4.67% (inactive) in test [7] and -1.11% (inactive) in test [8].

For `Cc1cc(Cl)ccc1OCCCC(=O)N1CCOCC1`, the viability in test [1] is 90%; in test [3], 90% (inactive); in test [4], 99.5% (inactive); in test [5], 87.7% (inactive); in test [6] (setting [9]), 87.6%; in test [6] (setting [10]), 87.7%. Also, the Her2 level in test [2] is 92.5% (inactive). Further, the differential viability (reversal) in test [6] (H69AR cells + 2 uM doxorubicin) is 0.08% (inactive). Moreover, the inhibition in test [7] is -5.39% (inactive); in test [8], 11.2% (inactive).

Consider `CNC(=O)c1nnn(Cc2ccccc2)c1NC(C)=O`, for which the viability in test [1] is 97.5%; in test [3] it was 97.5% (inactive); in test [4], 104% (inactive); in test [5], 88.9% (inactive); in test [6] (setting [9]) it was 96.1%; in test [6] (setting [10]) it was 88.9%. In test [2], the Her2 level was 105% (inactive). In addition, the differential viability (reversal) in test [6] (H69AR cells + 2 uM doxorubicin) was -7.25% (inactive). Besides, the inhibition in test [7] is 1.35% (inactive); in test [8], 12.5% (inactive).

In the case of `COc1ccccc1-c1nc2n(n1)C(c1cccs1)C(C(=O)Nc1cccnc1)=C(C)N2` (stereo not given), the viability was 83.5% in test [1]; 83.5% (inactive) in test [3]; 97.9% (inactive) in test [4]; 87.1% (inactive) in test [5]; 87% in test [6] (setting [9]); 87.1% in test [6] (setting [10]). The Her2 level in test [2] was 95.5% (inactive). In test [6] (H69AR cells + 2 uM doxorubicin), the differential viability (reversal) is 0.115% (inactive). Moreover, the inhibition is -2.43% (inactive) in test [7] and -4.92% (inactive) in test [8].

As to `COc1ccc(Cc2nnc(NC(=O)Cc3cccs3)s2)cc1`, the viability in test [1] is 104%; in test [3] it was 104% (inactive); in test [4] it was 103% (inactive); in test [5] it was 106% (inactive); in test [6] (setting [9]) it was 101%; in test [6] (setting [10]), 106%. The Her2 level in test [2] is 112% (inactive). For the same compound, the differential viability (reversal) in test [6] (H69AR cells + 2 uM doxorubicin) was 5.58% (inactive). Further, the inhibition was 0.41% (inactive) in test [7] and -4.29% (inactive) in test [8].

Turning to `O=C(CCS(=O)(=O)c1cccc2nsnc12)N1CCN(Cc2ccc3c(c2)OCO3)CC1`, the viability in test [1] is 90.5%; in test [3], 90.5% (inactive); in test [4], 92.7% (inactive); in test [5] it was 94.4% (inactive); in test [6] (setting [9]), 104%; in test [6] (setting [10]) it was 94.4%. In addition, the Her2 level in test [2] is 99% (inactive). Besides, in test [6] (H69AR cells + 2 uM doxorubicin), the differential viability (reversal) was -9.25% (inactive). Besides, the inhibition in test [7] was -6.71% (inactive); in test [8], -5.87% (inactive).

In the case of `COC(=O)Nc1ccc(NC(C)=O)cc1`, the viability in test [1] was 96%; in test [3], 96% (inactive); in test [4] it was 103% (inactive); in test [5], 91% (inactive); in test [6] (setting [9]) it was 82.1%; in test [6] (setting [10]) it was 91%. Further, in test [2], the Her2 level is 116% (inactive). In test [6] (H69AR cells + 2 uM doxorubicin), the differential viability (reversal) is 8.88% (inactive). The inhibition in test [7] is 5.84% (inactive); in test [8], -8.36% (inactive).

As to `Cc1ccc(-c2nnn(CC(=O)N(CC(=O)NC3CCCCC3)c3cnc4ccccc4c3)n2)o1`, the viability is 98% in test [1]; 98% (inactive) in test [3]; 93.3% (inactive) in test [4]; 96.5% (inactive) in test [5]; 80.6% in test [6] (setting [9]); 96.5% in test [6] (setting [10]). In addition, in test [2], the Her2 level was 92% (inactive). The differential viability (reversal) in test [6] (H69AR cells + 2 uM doxorubicin) was 15.9% (inactive). Also, the inhibition in test [7] is -7.6% (inactive); in test [8], -1.61% (inactive).

Turning to `COc1cc(C(=O)N2CCN(C(=O)CC(C)C)CC2)cc(OC)c1OC`, the viability in test [1] was 93.5%; in test [3], 93.5% (inactive); in test [4], 101% (inactive); in test [5], 91.3% (inactive); in test [6] (setting [9]), 97.9%; in test [6] (setting [10]), 91.3%. For the same compound, in test [2], the Her2 level was 106% (inactive). Besides, the differential viability (reversal) in test [6] (H69AR cells + 2 uM doxorubicin) is -6.59% (inactive). Also, the inhibition was 2.63% (inactive) in test [7] and 13.2% (inactive) in test [8].
